Results as given in ChEMBL document CHEMBL4130515, “Identification of Privileged Antichlamydial Natural Products by a Ligand-Based Strategy” (J Nat Prod, 2017).

Tests used:
HL = test: (§1) Cytotoxicity against human HL cells assessed as cell viability at 50 uM after 72 hrs by resazurin dye based fluorescence assay relative to control; settings: hl, 72 h, 50 µM
Method in brief: (§2)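 HL cells grown overnight to confluence, then exposed to compound at 50 μM for 72 h at 37 °C, four parallel replicates. Read-out after 2 h with 20 μM resazurin in PBS, fluorescence at 570/590 nm (ex/em). Viability % is relative to cells in 0.25% DMSO medium. Usnic acid 50 μM as positive control.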

[1] = as §1; settings: HL cells, read-out: Activity; method in brief: as §2
Chlamydia pneumoniae [2] = test: Antichlamydial activity against Chlamydia pneumoniae K7 infected in HL cells assessed as chlamydial inhibition at 50 uM after 70 hrs by fluorescent microscopic analysis; type: functional
Method in brief: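 Confluent HL cells infected with C. pneumoniae K7 at MOI 0.3 in medium with 1 μg/mL cycloheximide, centrifuged 500 rpm 1 h, then held at 37 °C for 1 h. At 2 h, compound added at 50 μM or DMSO vehicle. After 70 h at 37 °C, inclusions stained and counted in four fields per coverslip under a fluorescence microscope (20×). Inhibition % is relative to mean vehicle counts.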

Chlamydia pneumoniae [3] = test: Antichlamydial activity against Chlamydia pneumoniae K7 infected in HL cells after 70 hrs by fluorescent microscopic analysis; type: functional, organism-based; settings: K7, HL, 70 h
Method in brief: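 HL cells grown to confluence, infected with C. pneumoniae K7 at MOI 0.3 in medium with 1 μg/mL cycloheximide, centrifuged 500 rpm 1 h, then 37 °C 1 h. At 2 h, inoculum replaced by cycloheximide medium with compound at 12 concentrations from 1 nM to 100 μM. Incubated 70 h at 37 °C, stained, and inclusions counted by fluorescence microscopy. Three runs; IC50 from variable-slope sigmoidal fit. Azithromycin 20 nM as positive control.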

IC50 (Chlamydia pneumoniae [3]) [µM] | Structure (SMILES) | Activity (HL) | viability at 72 h, 50 µM [1] [%] | inhibition at 50 µM (Chlamydia pneumoniae [2]) [%]
 | O=c1cc(-c2ccccc2)oc2cc(O)cc(O)c12 [CHRYSIN] | Toxic |  | 
 | COc1ccc2ccc(=O)oc2c1CC=C(C)C [OSTHOLE] | Toxic |  | 
35.1 | OC1c2ccccc2N=C2CCCN21 (stereo not given) [PEGANOLE] |  | 95.2 | 66.2
